From ChEMBL document CHEMBL1141824, “The antiproliferative effect of acridone alkaloids on several cancer cell lines” (J Nat Prod, 1999)

Assays:
Format in all cases: functional, cell-based
A549 = assay: Antiproliferative activity against human A549 cells after 3 days by alamar blue assay; conditions: A549, 72 h
Procedure, shortened: (§1)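 Cells kept in DMEM with 10% heat-inactivated FBS. 2×10^3 cells per well were grown 24 h, then an equal volume of medium with serial sample dilutions was added (DMSO ≤0.4%). After 3 days, alamar Blue was added for 6 h. Proliferation was taken as blank-corrected (A570−A595) as % of untreated growth control. Triplicates.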

TGBC11TKB = assay: Antiproliferative activity against human TGBC11TKB cells after 3 days by alamar blue assay; conditions: 72 h
Procedure, shortened: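 TGBC11TKB, a lymph-node-metastasized gastric cancer line, was grown in DMEM with 5% FBS. 2×10^3 cells per well were plated, grown 24 h, then given medium with serial dilutions (final DMSO ≤0.4%) for 3 days. alamar Blue was then added for 6 h. Read-out was blank-corrected A570−A595 as % of untreated control, in triplicate.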

CCRF-HSB-2 = assay: Antiproliferative activity against human CCRF-HSB-2 cells after 3 days by alamar blue assay; conditions: CCRF-HSB-2, 72 h
Procedure, shortened: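 Suspension line maintained in RPMI1640 with 10% FBS. 10⁴ cells per well were preincubated 24 h, then mixed with an equal volume of serially diluted samples (DMSO up to 0.4%) and exposed for 3 days. Staining was alamar Blue for 24 h. Growth was expressed as % of untreated control from blank-subtracted A570−A595. Triplicate points.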

B16 = assay: Antiproliferative activity against mouse B16 cells after 3 days by alamar blue assay; conditions: B16, 72 h; procedure, shortened: as §1

| SMILES | IC50 (A549) [µM] | IC50 (TGBC11TKB) [µM] | IC50 (CCRF-HSB-2) [µM] | IC50 (B16) [µM] |
| --- | --- | --- | --- | --- |
| Cn1c2c(O)cccc2c(=O)c2c(O)cc3c(c21)C=CC(C)(C)O3 | > 40 | 16.2 | 23.6 | > 40 |
| CC(C)=CCc1c2c(c3c(c1O)c(=O)c1ccccc1n3C)C=CC(C)(C)O2 | > 40 | > 40 | > 40 | > 40 |
| CC(C)=CCc1c2c(c3c(c1O)c(=O)c1cccc(O)c1n3C)C=CC(C)(C)O2 | 9.37 | 2.13 | 5.41 | 8.04 |
| CC1(C)C=Cc2c(cc(O)c3c(=O)c4ccccc4[nH]c23)O1 | 6.37 | 2.07 | 3.1 | 5.05 |
| COc1cc2c(c3[nH]c4ccccc4c(=O)c13)C=CC(C)(C)O2 | > 40 | > 40 | > 40 | > 40 |
| CC(C)=CCc1c2c(c3[nH]c4c(O)cccc4c(=O)c3c1O)C=CC(C)(C)O2 [ATALAPHYLLININE] | 6.26 | 1.43 | 2.5 | 4.63 |
| CC1(C)C=Cc2c(cc(O)c3c(=O)c4cccc(O)c4[nH]c23)O1 [ATOLAPHYLLIDINE] | 6.98 | 2.83 | 4.65 | 5.58 |
| COc1cc(O)c2c(=O)c3ccc(O)c(OC)c3n(C)c2c1 [CITPRESSINE II] | > 40 | > 40 | > 40 | > 40 |
| COc1ccc2c(=O)c3c(O)cc4c(c3n(C)c2c1OC)C=CC(C)(C)O4 [CITRACRIDONE II] | > 40 | > 40 | > 40 | > 40 |
| COc1c(O)ccc2c(=O)c3c(O)cc4c(c3n(C)c12)C=CC(C)(C)O4 [CITRACRIDONE I] | > 40 | > 40 | > 40 | > 40 |
| COc1cc(O)c2c(=O)c3cccc(O)c3n(C)c2c1OC [CITRUSININE-I] | > 40 | > 40 | > 40 | > 40 |
| CC(C)=CCc1c(O)cc(O)c2c(=O)c3ccccc3n(C)c12 [GLYCOCITRINE II] | > 40 | > 40 | > 40 | > 40 |
| COc1cc(O)c2c(=O)c3cccc(O)c3n(C)c2c1CC=C(C)C [GLYCOCITRINE I] | > 40 | > 40 | > 40 | > 40 |
| COc1cc(O)c2c(=O)c3ccc(OC)c(O)c3n(C)c2c1 [GRANDISINE I] | 24.4 | 19.3 | 29.2 | > 40 |
| Cn1c2ccccc2c(=O)c2c(O)cc3c(c21)C=CC(C)(C)O3 [NORACRONYCINE] | > 40 | > 40 | > 40 | > 40 |
